Env fusion inh: inhibitors of HIV-1 Env-driven cell-cell fusion, primary screen, HeLa-JRFL effector, CEM21 target cells, luciferase; inhibition, % at 12.3 µM; 360,000 tested, 1.1% active;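 active = mean replicate inhibition score of at least 50 and every replicate individually at or above 50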
miR-122 sensor: miR-122 Renilla sensor signal increase in Huh7, primary screen, miR-122 inhibitor project, cell-based, single point, plate reader; Huh7 miR-122 Renilla luciferase sensor, 48 h; neutral wells = 0, positive control = 100; 340,000 tested, 0.3% active; activation (reporter increase), % at 12.5 µM;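 active = mean replicate activation score at least 90 and every replicate individually at or above 90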;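 also: higher luciferase means less miR-122 activity so hits act as miR-122 inhibitors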
Vif inh: HIV Vif self-association inhibitors, primary screen, imaging, HEK293T, single point; HEK293T cells, Vif self-association by quenched fluorescence, 24 h; inhibition, % at 7.49 µM; 340,000 tested, 0.35% active; AID 602346, 2012; in the data active = inhibition above about 50%, passing the limit was not always enough
Ecoli rRNA inh: reduced GFP signal of wild-type E. coli, primary screen, bacterial rRNA inhibitor project, GFP/RFP fluorescence, OD600, single point; GFP signal change (wild-type ribosome), % (concentration not given with the values); 350,000 tested, 1.6% active; E. coli WT GFP vs humanized-ribosome RFP mutants, 24 h; hits give low values; DMSO median 0, no signal -100;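 active = significant combined selectivity score with lowered wild-type GFP, culture density cut under 30%, mutant RFP and density less affected; inactive = any of these conditions unmet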
S100A4 MyoIIA: inhibitors of S100A4-myosin IIA peptide binding, primary screen, biochemical, fluorescence polarization, TAMRA-MyoIIA peptide; Protein S100-A4 (Homo sapiens), P26447; inhibition, % at 10.7 µM; 360,000 tested, 0.14% active;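 active = mean inhibition of at least 70% across replicates, with every replicate also reaching that level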
Target sequence (P26447 whole entry, looked up): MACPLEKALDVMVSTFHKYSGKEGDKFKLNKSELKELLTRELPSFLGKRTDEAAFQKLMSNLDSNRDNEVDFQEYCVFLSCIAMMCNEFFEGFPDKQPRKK
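Test system: S100A4 monomer protein; Medium: HEPES pH 7.2 with CaCl2, KCl, NaCl, DTT, Triton; Probe or stimulus: TAMRA-labelled myosin IIA heavy-chain peptide probe, 5 nM; Doses: one dose per compound; Times: polarization read 5 min after assay mix addition, stable 5–60 min; Benchmarks: neutral control DMSO, positive control TFP.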
FN deposit inh: inhibitors of fibronectin matrix deposition, primary screen, AH1F cells, Alexa488-fibronectin fluorescence, plate reader. AH1F fibroblasts, overnight. 350,000 tested, 0.086% active. inhibition, % at 12.6 µM;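 active = mean inhibition across replicates of 30% or more, regardless of how many single replicates reach that level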
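Schedule: 1 h cell adhesion before compound, then overnight fibronectin incubation; test system: AH1F fibroblast monolayer depositing Alexa488-labelled fibronectin into matrix; quantity: 10000 AH1F cells per well; probe or stimulus: fluorescent fibronectin at 24 nM final; signal: fluorescence, ex 485 nm, em 525 nm; evaluation: percent inhibition as loss of matrix-bound fibronectin fluorescence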
A number is an active result; 0 = inactive; ? = inconclusive; - = no result given; [ ] = dose if it differs, or a comment. In the library only some 2.6% were active in any assay of this set; here they are far more common.

SMILES	Env fusion inh	miR-122 sensor	Vif inh	Ecoli rRNA inh	S100A4 MyoIIA	FN deposit inh
O=C(c1cc(COc2cccc3cccnc23)on1)N1CCC[C@H]1CO	0	0	51	0	0	0
Cn1c(N2CCN(C(c3ccccc3)c3ccccc3)CC2)nc2ccccc21	0	0	0	-26.2	0	0
O=C(O)C(F)=C1c2ccccc2-c2ccccc21	0	0	0	-30	0	0
CCCCCCCn1c(NC(=O)CC)nc2ccccc21	72.2	0	0	0	0	0
CCOC(=O)CSC1=C(C#N)C(c2sccc2C)C(C(C)=O)=C(C)N1 (stereo not given)	-	-	0	-39.6	0	-
COc1cc(NS(=O)(=O)c2ccc(C)c(C)c2)c(OC)cc1Cl	0	226	0	-	-	0
CCS(=O)(=O)c1ncc(Cl)c(C(=O)Nc2ccc(S(=O)(=O)N3CCC(C)CC3)cc2)n1	65	0	0	0	0	58
O=C(C[C@H]1CC[C@@H]2[C@H](COC[C@@H](O)CN2C(=O)C2CCOCC2)O1)NCc1ccncc1	0	0	-	0	0	0
O=C(C[C@@H]1C[C@@H]2c3cc(NC(=O)CC4CC4)ccc3O[C@@H]2[C@@H](CO)O1)NCc1ccc2c(c1)OCO2	0	0	-	0	0	0
Cc1ccc(S(=O)(=O)Nc2ccc3c(c2)C(=O)N([C@H](C)CO)C[C@@H](C)[C@@H](CN(C)Cc2ccc(C(F)(F)F)cc2)OCCCC[C@@H](C)O3)cc1	69[16.7 µM]	0	-	0	0	0
OCCC1CN(Cc2ccc3c(c2)CCO3)CCN1Cc1ccc(F)cc1 (stereo not given)	0	-	0	0	73.6	0
CCOC(=O)c1cc(S(=O)(=O)Nc2cccc(OC)c2)cn1C	0	132	0	0	0	0
COc1ccc(S(=O)(=O)N(CCc2ccccc2)CC(=O)N2CCOCC2)cc1	0	125	0	-	-	0
Cc1cccc(NC(=O)c2n[nH]c([N+](=O)[O-])c2Br)c1C	0	0	0	-29.0	0	0
C[C@H](CO)N1C[C@H](C)[C@H](CN(C)C(=O)C2CCOCC2)Oc2ncc(C#Cc3cccc(F)c3)cc2C1=O	0	0	-	0	-	-
Cc1ccc(N2C(=O)CC(c3ccsc3)C3=C2CC(C)(C)CC3=O)cc1 (stereo not given)	107.5	0	0	-	-	0
C[C@@H]1CN([C@@H](C)CO)C(=O)c2cc(NC(=O)CCCN(C)C)ccc2O[C@H]1CN(C)Cc1ccc(-c2ccccc2)cc1	-	0	-	0	0	0
O=C(CCN1CCCCC1)NCC[C@@H]1CC[C@H](NS(=O)(=O)c2cccc(F)c2)[C@H](CO)O1	0	-	-	0	0	0
CC(C)(C)c1cc(Cl)c(O)c(NC(=S)NC(=O)c2cccnc2)c1	0	-	0	0	0	30
C[C@H](CO)N1C[C@H](C)[C@@H](CN(C)S(=O)(=O)c2ccc(Cl)cc2)Oc2ccc(NC(=O)C3CC3)cc2CC1=O	-	0	-	0	0	0
CC(=O)N(C)C[C@@H]1Oc2ccc(NC(=O)NC(C)C)cc2CC(=O)N(C)C[C@H]1C	-	-	-	0	-	0
CCCCc1c(-c2ccc(OC)cc2)ncn1CCc1ccccc1OC	0	-	-	0	0	0
Cn1c(SCc2cccc(Br)c2)nc2ccccc2c1=O	0	0	0	0	0	0
C[C@H](CO)N1C[C@H](C)[C@H](CN(C)C(=O)Nc2ccc3c(c2)OCO3)Oc2c(NC(=O)NC3CCCCC3)cccc2C1=O	0	0	-	0	0	-
CC(C)CC#Cc1ccc([C@@H]2[C@@H](CO)N3C(=O)CN(C(=O)NC4CCCC4)C[C@H]23)cc1	-	-	-	0	0	0
SMILES	Env fusion inh	miR-122 sensor	Vif inh	Ecoli rRNA inh	S100A4 MyoIIA	FN deposit inh
Cc1ccc(SCC(=O)Nc2ccccc2N2CCOCC2)cc1	0	0	0	-28	0	0
O=C(NC(Nc1ncc(S(=O)(=O)c2ccc([N+](=O)[O-])cc2)s1)(C(F)(F)F)C(F)(F)F)c1ccc(Cl)cc1	143.5	0	0	-	-	0
O=C(C[C@@H]1C[C@@H]2c3cc(NC(=O)CC4CC4)ccc3O[C@@H]2[C@@H](CO)O1)NCC1CC1	?	0	-	0	0	0
Cc1cccc(C)c1NC(=S)N(Cc1ccccc1)Cc1cccs1	0	0	0	-21.4	0	0
COc1ccc(CCn2c(N)c(S(=O)(=O)c3cccs3)c3nc4ccccc4nc32)cc1OC	-	-	0	-20.8	0	-
CS(=O)(=O)c1nc(-c2ccc(F)cc2)cc(C(F)(F)F)n1	0	-	0	-33.6	0	0
CCOc1ccc(NC(=S)NCCCN2CCN(C3CCCCC3)CC2)cc1	-	0	0	0	0	0
O=C(c1ccc(C(F)(F)F)cc1)N(CCCn1ccnc1)C(c1ccccn1)c1nc2ccccc2[nH]1 (stereo not given)	65	0	0	0	0	0
O=C(O)CSCC(=O)Nc1cc(C(F)(F)F)ccc1Cl	0	-	0	-	-	0
O=C(COc1ccc([N+](=O)[O-])cc1)NNC(=O)Nc1ccc([N+](=O)[O-])cc1	-	0	0	-19	0	0
CCCn1c(NC(=O)c2cccc(S(=O)(=O)N3CCCC3)c2)nc2ccccc21	132.4	0	0	-	-	0
CCC(=O)N[C@@H]1CC[C@H](CCn2cc(CN(C)C)nn2)O[C@H]1CO	0	-	-	0	0	0
COc1ccc(/C=N\NC(=O)c2ccccc2OC)cc1COc1ccccc1C	0	-	0	0	0	-
COc1ccccc1Nc1nc(C)c(C(=O)Nc2ccccc2)s1	0	0	0	-32.2	0	0
C[C@@H]1CN([C@@H](C)CO)C(=O)c2cc(N(C)C)ccc2O[C@@H]1CN(C)Cc1ccc(C(=O)Nc2ccccc2N)cc1	0	253.9[16.7 µM]	-	-	0	-
CCCCc1nn2c(N)c(/C=C3\C=Nc4ccccc43)c(=O)nc2s1	0	-	0	-	-	-
Cc1cc(C)c2nc(N(CCCN(C)C)C(=O)c3ccc4c(c3)OCCO4)sc2c1	0	0	0	-28	0	0
O=C(c1cccs1)N1CCN(c2nc3ccccc3s2)CC1	0	-	0	0	0	0
C[C@H](CO)N1C[C@H](C)[C@H](CN(C)C(=O)Nc2ccc3c(c2)OCO3)Oc2ccc(NC(=O)Cc3ccccc3)cc2CC1=O	0	0	-	0	0	-
C[C@H](CO)N1C[C@H](C)[C@H](CN(C)Cc2ccc3c(c2)OCO3)Oc2ccc(NC(=O)Nc3cccc4ccccc34)cc2CC1=O	-	0	-	0	0	-
C[C@H]1CN([C@@H](C)CO)C(=O)c2cc(NC(=O)Nc3cccc4ccccc34)ccc2O[C@H]1CN(C)S(=O)(=O)c1ccc(F)cc1	0	0	-	0	0	-

Source: PubChem (Broad Institute)
